From ChEMBL document CHEMBL1155883, “5-Alkyl-6-benzyl-2-(2-oxo-2-phenylethylsulfanyl)pyrimidin-4(3H)-ones, a series of anti-HIV-1 agents of the dihydro-alkoxy-benzyl-oxopyrimidine family with peculiar structure-activity relationship profile” (J Med Chem, 2008)

Key:
[1] = test system: Human immunodeficiency virus 1; experiment: Resistance index, ratio of ID50 for reverse transcriptase L100I mutant to IC50 for wild-type HIV1 reverse transcriptase
Method in brief: (§1)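 Recombinant wt and K103N, L100I or Y181I HIV-1 RT (>95% pure), 2-4 nM. RNA-dependent DNA polymerase assay on 0.5 µg poly(rA)/oligo(dT) 10:1 (0.3 µM 3'-OH ends) with 10 µM [3H]-dTTP and 8% final DMSO. Aliquots taken every 2 min. Inhibitor range 0.2-5× ID50, fitted to a noncompetitive model. Fold resistance is mutant ID50 divided by wt ID50.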

[2] = Selectivity index, ratio of CC50 for human MT4 cells to EC50 for HIV1 NL4-3; type: toxicity, cell-based; details: read-out: Ratio CC50/EC50
Method in brief: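 Computed as CC50/EC50. CC50 comes from MTT viability of mock-infected MT-4 cells and EC50 from MTT protection of NL4-3-infected MT-4 cells, both read at day 5.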

[3] = test system: Human immunodeficiency virus 1; experiment: Resistance index, ratio of ID50 for reverse transcriptase Y181I mutant to IC50 for wild-type HIV1 reverse transcriptase; method in brief: as §1
[4] = Cytotoxicity against human MT4 cells by MTT assay; type: cell-based
Method in brief: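 Mock-infected MT-4 cells were exposed to a range of compound concentrations. Viability was read by MTT at day 5. CC50 is the concentration that kills 50% of uninfected cells. The top concentration was limited by compound precipitation in culture medium. Means ± SD from at least two or three experiments.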

[5] = test system: Human immunodeficiency virus 1; experiment: Antiviral activity against HIV1 isolates with reverse transcriptase K103N mutation in human MT4 cells assessed as inhibition of virus-induced cytopathogenicity by MTT assay; type: functional, organism-based; details: Human immunodeficiency virus 1, MT4
Method in brief: (§2)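 MT-4 lymphoid cells infected with HIV-1 carrying RT K103N, Y181C or Y188L, in the presence of different drug concentrations. Viable cells counted at day 5 postinfection by MTT colorimetric assay. EC50 is the concentration that inhibits 50% of the HIV-induced cytopathic effect.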

[6] = test system: Human immunodeficiency virus 1; experiment: Antiviral activity against HIV1 NL4-3 in human MT4 cells assessed as inhibition of virus-induced cytopathogenicity by MTT assay; type: functional, organism-based; details: Human immunodeficiency virus 1, NL4-3, MT4
Method in brief: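 MT-4 lymphoid cells infected with wild-type HIV-1 NL4-3 in the presence of a range of compound concentrations. Viable cells were counted by MTT colorimetric read-out at day 5 post-infection. EC50 is the concentration giving 50% protection from virus-induced cytopathic effect. Means ± SD from at least two or three experiments.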

[7] = test system: Human immunodeficiency virus type 1 reverse transcriptase (Human immunodeficiency virus 1), Q72547 [L100I]
[8] = test system: Human immunodeficiency virus 1; experiment: Antiviral activity against HIV1 isolates with reverse transcriptase Y188L mutation in human MT4 cells assessed as inhibition of virus-induced cytopathogenicity by MTT assay; type: functional, organism-based; details: Human immunodeficiency virus 1, MT4; method in brief: as §2
[9] = test system: Human immunodeficiency virus 1; experiment: Resistance index, ratio of EC50 for drug-resistant HIV1 isolate with reverse transcriptase Y181C mutation to EC50 for wild type HIV1 NL4-3; type: functional
Method in brief: (§3)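 Fold resistance is the EC50 against the K103N, Y181C or Y188L mutant strain divided by the EC50 against wt NL4-3. Each EC50 is from MT-4 cells infected in the presence of different drug concentrations, with viability read by MTT at day 5 postinfection.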

[10] = test system: Human immunodeficiency virus 1; experiment: Resistance index, ratio of ID50 for reverse transcriptase K103N mutant to IC50 for wild-type HIV1 sreverse transcriptase; method in brief: as §1
[11] = test system: Human immunodeficiency virus 1; experiment: Antiviral activity against HIV1 isolates with reverse transcriptase Y181C mutation in human MT4 cells assessed as inhibition of virus-induced cytopathogenicity by MTT assay; type: functional, organism-based; details: Human immunodeficiency virus 1, MT4; method in brief: as §2
[12] = test system: Human immunodeficiency virus type 1 reverse transcriptase (Human immunodeficiency virus 1), Q72547 [Y181I]
[13] = biological target: Human immunodeficiency virus type 1 reverse transcriptase (Human immunodeficiency virus 1) (UniProt Q72547)
[14] = test system: Human immunodeficiency virus type 1 reverse transcriptase (Human immunodeficiency virus 1), Q72547 [K103N]
[15] = test system: Human immunodeficiency virus 1; experiment: Resistance index, ratio of EC50 for drug-resistant HIV1 isolate with reverse transcriptase K103N mutation to EC50 for wild type HIV1 NL4-3; type: functional; method in brief: as §3

SMILES	Ratio [1]	selectivity ratio [2]	Ratio [3]	CC50 [4]	EC50 [5]	EC50 [6]	ID50 [7]	EC50 [8]	Ratio EC50 [9]	Ratio [10]	EC50 [11]	ID50 [12]	ID50 [13]	ID50 [14]	Ratio EC50 [15]
COc1ccc(C(=O)CSc2nc(Cc3c(F)cccc3Cl)c(C)c(=O)[nH]2)cc1	1390	> 60	67	> 12000 nM	> 12000 nM	200 nM	25000 nM	> 12000 nM	8	150	1570 nM	1200 nM	18 nM	2700 nM	
CCc1c(Cc2c(F)cccc2F)nc(SCC(=O)c2ccccc2)[nH]c1=O	126	4670	19	56000 nM	1300 nM	12 nM	5400 nM	> 56000 nM	17	86	200 nM	820 nM	43 nM	3700 nM	108
CC(C)c1c(Cc2c(F)cccc2F)nc(SCC(=O)c2ccccc2)[nH]c1=O	600	> 30000		> 60000 nM	4460 nM	2 nM	4800 nM	> 60000 nM	120	198	240 nM	> 40000 nM	8 nM	1580 nM	2230
CCc1c(Cc2c(F)cccc2F)nc(SCC(=O)c2ccc(F)cc2)[nH]c1=O	113	> 3160	8	> 60000 nM	5140 nM	19 nM	6900 nM	> 60000 nM	38	60	720 nM	510 nM	61 nM	3650 nM	270
CCc1c(Cc2c(F)cccc2Cl)nc(SCC(=O)c2ccc(F)cc2)[nH]c1=O	170	> 11400	12	> 57000 nM	4140 nM	5 nM	5600 nM	> 57000 nM	386	50	1930 nM	380 nM	33 nM	1640 nM	828
Cc1c(Cc2c(F)cccc2Cl)nc(SCC(=O)c2ccccc2)[nH]c1=O	275	> 267	100	> 12000 nM	9480 nM	45 nM	3300 nM	> 12000 nM	37	1920	1680 nM	1200 nM	12 nM	23000 nM	211
Cc1c(Cc2c(F)cccc2Cl)nc(SCC(=O)c2ccc(F)cc2)[nH]c1=O	49	> 29500	4	> 59000 nM	8720 nM	2 nM	8800 nM	> 59000 nM	140	30	280 nM	700 nM	180 nM	5350 nM	4360
CCc1c(Cc2c(F)cccc2Cl)nc(SCC(=O)c2ccc(OC)cc2)[nH]c1=O	414	> 550		> 11000 nM	4160 nM	20 nM	2900 nM	> 11000 nM	42		840 nM	> 40000 nM	7 nM	> 40000 nM	208
CCC(C)c1c(Cc2c(F)cccc2Cl)nc(SCC(=O)c2ccc(F)cc2)[nH]c1=O (centres undefined)	1360	> 3180		> 54000 nM	> 54000 nM	17 nM	32700 nM	> 54000 nM	51		860 nM	> 40000 nM	24 nM	> 40000 nM	
CC(C)c1c(Cc2c(F)cccc2F)nc(SCC(=O)c2ccc(F)cc2)[nH]c1=O	70	> 11600		> 58000 nM	> 58000 nM	5 nM	5700 nM	> 58000 nM	36	71	180 nM	> 40000 nM	82 nM	5820 nM	
O=C(CSc1nc(Cc2c(Cl)cccc2Cl)cc(=O)[nH]1)c1ccc(F)cc1	124	> 76	46	> 59000 nM	> 59000 nM	780 nM	26100 nM	> 59000 nM		46	> 59000 nM	9700 nM	210 nM	9700 nM	
CCc1c(Cc2c(Cl)cccc2Cl)nc(SCC(=O)c2ccc(OC)cc2)[nH]c1=O	105	> 16	6	> 54000 nM	> 54000 nM	3300 nM	2420 nM	> 54000 nM	7	21	24100 nM	140 nM	23 nM	480 nM	
Cc1c(Cc2c(F)cccc2F)nc(SCC(=O)c2ccccc2)[nH]c1=O	38	4330	5	65000 nM	19000 nM	15 nM	12700 nM	> 65000 nM	35	32	520 nM	1680 nM	330 nM	10400 nM	1267
Cc1c(Cc2c(F)cccc2F)nc(SCC(=O)c2ccc(F)cc2)[nH]c1=O	96	> 2480	4	> 62000 nM	> 62000 nM	25 nM	39200 nM	> 62000 nM	14	29	350 nM	1710 nM	410 nM	12000 nM	
CCC(C)c1c(Cc2c(F)cccc2Cl)nc(SCC(=O)c2ccc(OC)cc2)[nH]c1=O (centres undefined)	3910	> 6670	1130	40000 nM	> 40000 nM	6 nM	27400 nM	> 40000 nM		84	> 40000 nM	7900 nM	7 nM	590 nM	
COc1ccc(CSc2nc(Cc3c(Cl)cccc3Cl)c(C)c(=O)[nH]2)cc1		4570	37500	32000 nM				> 32000 nM		25500					671
O=C(CSc1nc(Cc2c(F)cccc2Cl)cc(=O)[nH]1)c1ccccc1	750	> 10	200	> 13000 nM	> 13000 nM	1260 nM	1500 nM	> 13000 nM		1000	> 13000 nM	400 nM	2 nM	2000 nM	
Cc1ccnc2c1NC(=O)c1cccnc1N2C1CC1 [NEVIRAPINE]	22	> 54	87	> 7000 nM	4960 nM	130 nM		> 7000 nM		17	> 7000 nM				38
